Test results as given in the RNAGym collection of RNA variant scans (doi:10.1126/science.aae0568).
Fewer inactive variants are shown than the library holds.

B1: tRNA (parent)
chain: GUUCCGUUGGCGUAAUGGUAACGCGUCUCCCUCCUAAGGAGAAGACUGCGGGUUCGAGUCCCGUACGGAACG

Variants of: B1
Experiment: yeast fitness relative to wild type (ratio to wild type); higher = fitter; tRNA-Arg(CCU), competitive growth, 37 C, YPD
In short: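 Start and end populations of a pooled competition were compared by 100-nucleotide paired-end sequencing of gene amplicons. The Saccharomyces cerevisiae strains carried tRNA-Arg(CCU) gene variants at the native genomic locus, synthesised with a 3% per-site mutation rate at 69 sites, and competed in YPD at 37°C for 24 hours in six parallel replicates. Darwinian fitness relative to wild type was based on the change in genotype frequencies. Genotypes required ≥ 100 starting reads, and estimates < 0.5 were set to 0.5.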

Variant	yeast fitness
GUUAGGUUGGCGUAAUGGUGACGCGUCUCCCUCCUAAGGAGAAGACUGCGGGUUCGUGUCCCGUACGUAACG	≤ 0.5
GUUAGGUUGGCGUAAUGGUAACGCGUCUCCCUCCUAGGGAGAAGAGUGCGGGUUCGAGUCCCGUACGGAACG	≤ 0.5
GUUAGGUUGGCGUAAUGGUAACGCGUCUCCCUCCUAAGGAGGAGACUGCGGGUUCGAGUCCCGUACGGAACG	≤ 0.5
GUUAGGUUGGCGUAAUGGUAACGGGUCUUCCUCCUAAGGAGAAGACUGCGGGUUCGAGUCCCGUACGGAACG	≤ 0.5
GUUAGGUUGGCGUAAUGGUAACGCGUCUCCCUCCUAAGGAGAAGAGUGCGGGUUCGAGUCCCGUACGGAACG	≤ 0.5
GUUAGGUUGGCGUAAUGGUAACGCGUCUCCCUCCUAAGGAGAAGACUGCGGGUUCGAGUUCUGUACGGAACG	≤ 0.5
GUUAGGUUGGCGUAAUGGUAACGCGUCUCCCUCCUAAGGAGAAGACUGCGGGUUCGAGUCCCGUAGGGAACG	0.597
GUUAGGUUGGCGUAAUGGUAACGCGUCUCCCUCCUAAGGAGAAGACUGCGGGUUCGAGUCCCGUAUGGAACG	0.538
GUUAGGUUGGCGUAAUGGUAACGCGUCUCCCUCCUAAGCAGAAGACUGCGGGUUCGAGUCCCGUACGGAACG	≤ 0.5
GUUAGGUUGGCGUAAUGGUAACGCGUCUCCCUCCUAAGGAGAAGACUGCAGGAUCGAGUUCCCUACGGAACG	0.614
GUUAGGUUGGCGUAAUGGUAACGCGUCUCCCUCCUAAGGAGAAGACUGCGAGUUCGAGUUCCGUACAGAACG	≤ 0.5
GUUAGGUAGGCGUAAUGGUAACGCGUCUCACUCCUAAGGAGAAGACUGCGGGUUCGAGUCCAGUACGGAACG	≤ 0.5
GUUAGGUUGGCGUAAUGGUAACGCGUCUCCCUCCUAAGGAGAAGACUGCGGGUACGAGUCCUGUACGGAACG	0.536
GUUAUGUUGGCGUAAUGGUGACGCGUCACCCUCCUAUGGAGAAGACUGCGGGUUCGAGUCUCGUACGGUACG	≤ 0.5
GUUAUGUUGGCGUAAUGGUAACGCGUCUCCCUCCUGAGGAGCAGACUGCGGGUUCGAGUCCCGUACGGAACG	≤ 0.5
GUUAUGUUGGCGUAAUGGUAAGGCGUCUCCCUCCUAAGGAGAACACUGCGGGUUCGAGUCCCGUACGGAACG	≤ 0.5
GUUAUGUUGGCGUAAUGGUAAUGCGUCUCCAUCAUAAGGAGAAGACUGCGGGUUCGAGUCCCGUACGGAACG	≤ 0.5
GUUAUGUUGGCGUAAUAGUAACGCGUCUCCCUCCUAAGGAGAAGACUGCGGCUUCGAGUCCCGUACGGAACG	0.581
GUUAUGUUGGCGUAAUGGUAACGCGUCUCCCUCCUAAGCAGCAGACUGCGGCUUCGAGUCCUGUACGGAACG	≤ 0.5

Variant	yeast fitness
GUUAUGUUGGCGUAAUGGUAACGCGUCUCCCUCCUAAGGAGAAGACUCCGGGUUCGAGUCCCGUACGGAACG	≤ 0.5
GUUAUGUUGGCGUAAUGGUAACGCGUCUCCCUCCUAAGGAGAAGACUGCGGCUUCGAGUCGCGUACGGAACG	≤ 0.5
GUUAUGUCGGCGUAAUGGUAACGCGUCUCCCUCCUAAGGAGAAGACCGCGGGUUCGAGUCCCGAACGGAACG	≤ 0.5
GUUAUGUUGGCGUAAUGGAAACGCGUCUCCCUCCUAAGGAGAAGACUGCGGGUUCGAGUCCCGUACGGAACG	0.532
GUUAUGUUGGCGUAAUGGAAACGCGUCUCCCUCCUAAGGAGAAGACUGCGGGUUUGAGUCCCGUACGGAACG	0.539
GUUACGUUGGAGUAAUGGUAACGCGUCUCCCUCCUAAGGAGAAGACUGCGGGUUCGAGUCCCGUACGGAACG	0.6
GUUACGUUGGAGUAAUGGUAACGCGUCUCCCUCCUAAGGAGAAGACUGCGGGUUCGGGUCCCGUACGGAACG	≤ 0.5
GUUACGUUGGAGUAAUGGUAACGCGUCUGCCUCCUAAGGGGAAGACUGCGGGUUCGAGUCCCGUACGGAACG	0.574
GUUACGUUGGAGUAAUGGUAACGCGUCUGCCUCCUAAGGGGAAGACUGCGGGUUCGAGUCCGGUACGGAACG	≤ 0.5
GUUACGUUGGAGUAAUGGUAACGCGUCUCCCUCCUAAGGAGAAGACUGCGGGUUCGAGUCUCGUACGGAACG	≤ 0.5
GUUACGUUGGAGUAAUGGUAACGCGUCUCCCUCCUAAGAACAAGAAUGCGGGUUCGAGUCCCGUACGAAACG	≤ 0.5
GUUACGUUGGAGCAAUGGUAACGCGUCGCCCUCCUAAGGAGAGGACUGCGGGUUCGAGUCCCGUACGGAACG	≤ 0.5
GUUACGUUGGGGUAAUGGUAACGCGUCUCCCUCCUAAGGUGAAGUCUGCGGGUUCGAGUCCCGUACGGAACG	≤ 0.5
GUUACGUUGGGGUAAUGGUAACGCGUCUCCCUCCUAAGGAGAAGACUGCGGGUUCGAGUCCCGUACGGUACG	≤ 0.5
GUUACGUUGGGGUAAUGGUAACGCGUCUCCAUCCUAAGGAGGAGACUGCGGGUUCGAGUCCCGUACGGAACG	≤ 0.5
GUUACGUUGGGGUAAUGGUAACGCGUCUCCAUCCUAAGGAGGAGACUGCGGGUUCGAGUCCCGUAAGGAACG	≤ 0.5
GUUACGUUGGGGUAAUGGUAACGCGUCUCCUUCCUAACGAGAAGACUGCGGGUUCGAGUCCCGUACGGAACG	0.552
GUUACGUUGGGGUAAUGCUAACGCGUGUCCCUCCUAAGGAGAAGACUGCGGGUUCGAGUCCCGUACGGAACG	≤ 0.5
GUUACGUUGGGGAAAUGGUCAUGCGUCUCCCUCCUCAGGAGAAGACUGCGGGUUCGAGUCCCGUACGGAACG	0.705
